Reference: ChEMBL document CHEMBL4825712

Legend:
Influenza A virus = experiment: Antiviral activity against Influenza A virus A/WSN/33(H1N1) infected in human A549 cells assessed as viral replication measured after 24 hrs by immunofluorescence microscopy; format: functional, organism-based; settings: A/WSN/1933(H1N1); for IC50: A549, 24 h; for IC90: A549, time 24 hrs
Outline: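 A549 cells were infected with A/WSN/33 at MOI 0.01 for 24 h, then fixed in 4% formaldehyde and permeabilized with 0.1% Triton X-100. They were immunostained for NP with an Alexa-488 secondary plus DAPI and imaged on an image cytometer. Percent infection = NP-positive cells divided by total cells.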

A549 = experiment: Cytotoxicity against human A549 cells by MTT assay; format: cell-based
Outline: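 MTT assay run according to the manufacturer's instructions, concurrently with NP immunostaining of infected A549 cultures.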

[1] = Selectivity index, ratio of CC50 for human A549 cells to IC50 for antiviral activity against Influenza A virus A/WSN/33(H1N1) infected in human A549 cells; format: toxicity, cell-based; settings: read-out: Selectivity Index
Outline: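 Ratio of CC50 to IC50. IC50 came from A549 cells pretreated 2 h with compound, then infected 24 h with WSN-PB2-Nanoluc at MOI 0.02 and read by Nano-Glo luminescence. CC50 was measured by CellTiter-Glo.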

Cc1ccccc1N(C)S(=O)(=O)c1cc(Cl)ccc1Cl
IC50 (Influenza A virus): > 5 µM
IC90 (Influenza A virus): > 5 µM
CC10 (A549): > 5 µM
CC50 (A549): > 5 µM

CCN(c1ccc(C)nc1)S(=O)(=O)c1cc(Cl)ccc1Cl
IC50 (Influenza A virus): > 5 µM

CCN(c1c(C)cc(Cl)cc1Cl)S(=O)(=O)c1cc(Cl)ccc1Cl
IC50 (Influenza A virus): 0.39 µM
IC90 (Influenza A virus): > 5 µM
CC10 (A549): > 5 µM
CC50 (A549): > 5 µM
selectivity ratio [1]: > 13

CCN(c1ccc(F)cc1F)S(=O)(=O)c1cc(Cl)ccc1F
IC50 (Influenza A virus): 0.82 µM
IC90 (Influenza A virus): 18.5 µM
selectivity ratio [1]: > 30

Cc1cc(Cl)ccc1N(C(F)F)S(=O)(=O)c1cc(Cl)ccc1Cl
IC50 (Influenza A virus): 1.3 µM
IC90 (Influenza A virus): > 5 µM
CC10 (A549): > 5 µM
CC50 (A549): > 5 µM
selectivity ratio [1]: > 4

CCN(c1ccc(CC(=O)O)cc1)S(=O)(=O)c1cc(Cl)ccc1Cl
IC50 (Influenza A virus): > 25 µM
IC90 (Influenza A virus): > 25 µM
CC10 (A549): > 25 µM
CC50 (A549): > 25 µM

CCN(c1ccc(C)cc1)S(=O)(=O)c1cc(Cl)ccc1Cl
IC50 (Influenza A virus): 0.084 µM
IC90 (Influenza A virus): 1.8 µM
CC10 (A549): > 25 µM
CC50 (A549): > 25 µM
selectivity ratio [1]: > 298

CCN(c1ccc(Cl)cn1)S(=O)(=O)c1cc(Cl)ccc1Cl
IC50 (Influenza A virus): > 5 µM

CCN(c1ccc(F)cc1)S(=O)(=O)c1cc(Cl)ccc1Cl
IC50 (Influenza A virus): 0.068 µM
IC90 (Influenza A virus): 0.94 µM
CC10 (A549): > 5 µM
CC50 (A549): > 5 µM
selectivity ratio [1]: > 74

CCN(c1ccc(F)cc1F)S(=O)(=O)c1cccc(Cl)c1Cl
IC50 (Influenza A virus): > 25 µM
IC90 (Influenza A virus): > 25 µM
CC10 (A549): > 25 µM

CCN(c1ccccc1)S(=O)(=O)c1cc(Cl)ccc1Cl
IC50 (Influenza A virus): 0.86 µM
IC90 (Influenza A virus): 6.9 µM
CC10 (A549): > 5 µM
CC50 (A549): > 5 µM
selectivity ratio [1]: > 6

CCOC(=O)Cc1ccc(N(CC)S(=O)(=O)c2cc(Cl)ccc2Cl)cc1
IC50 (Influenza A virus): 0.08 µM
IC90 (Influenza A virus): 5.7 µM
CC10 (A549): > 5 µM
CC50 (A549): > 5 µM
selectivity ratio [1]: > 63

CCN(c1ccc(F)cc1F)S(=O)(=O)c1ccc(Cl)c(Cl)c1
IC50 (Influenza A virus): > 25 µM
IC90 (Influenza A virus): > 25 µM
CC10 (A549): > 25 µM

CCN(c1ccc(CCO)cc1)S(=O)(=O)c1cc(Cl)ccc1Cl
IC50 (Influenza A virus): > 25 µM
IC90 (Influenza A virus): > 25 µM
CC10 (A549): > 25 µM
CC50 (A549): > 25 µM

CCN(c1ccc(CCN)cc1)S(=O)(=O)c1cc(Cl)ccc1Cl
IC50 (Influenza A virus): > 25 µM
IC90 (Influenza A virus): > 25 µM
CC10 (A549): > 25 µM
CC50 (A549): > 25 µM

CCN(c1ccc(F)cc1F)S(=O)(=O)c1cccc(Cl)c1
IC50 (Influenza A virus): 0.49 µM
IC90 (Influenza A virus): 10.3 µM
CC10 (A549): 10.3 µM
selectivity ratio [1]: > 51

CCN(c1ccc(F)cc1F)S(=O)(=O)c1ccc(Cl)cc1Cl
IC50 (Influenza A virus): > 25 µM
IC90 (Influenza A virus): > 25 µM
CC10 (A549): > 25 µM

CCN(c1ccc(F)cc1F)S(=O)(=O)c1cc(F)ccc1Cl
IC50 (Influenza A virus): 0.22 µM
IC90 (Influenza A virus): 9.8 µM
selectivity ratio [1]: > 114

CCN(c1ccncc1F)S(=O)(=O)c1cc(Cl)ccc1Cl
IC50 (Influenza A virus): > 5 µM

C#CCN(c1ccccc1C)S(=O)(=O)c1cc(Cl)ccc1Cl
IC50 (Influenza A virus): 0.38 µM
IC90 (Influenza A virus): 5.1 µM
CC10 (A549): > 5 µM
CC50 (A549): > 5 µM
selectivity ratio [1]: > 13

CCN(c1ccc(F)cc1F)S(=O)(=O)c1c(Cl)cccc1Cl
IC50 (Influenza A virus): > 25 µM
IC90 (Influenza A virus): > 25 µM
CC10 (A549): > 25 µM

Cc1ccccc1NS(=O)(=O)c1cc(Cl)ccc1Cl
IC50 (Influenza A virus): > 5 µM
IC90 (Influenza A virus): > 5 µM
CC10 (A549): > 5 µM
CC50 (A549): > 5 µM

C#CCN(c1ccc(Cl)cc1C)S(=O)(=O)c1cc(Cl)ccc1Cl
IC50 (Influenza A virus): 0.12 µM
IC90 (Influenza A virus): 3.4 µM
CC10 (A549): > 5 µM
CC50 (A549): > 5 µM
selectivity ratio [1]: > 42

CCN(c1cnccc1C)S(=O)(=O)c1cc(Cl)ccc1Cl
IC50 (Influenza A virus): > 5 µM

CCN(c1ccc(F)cc1F)S(=O)(=O)c1ccccc1Cl
IC50 (Influenza A virus): > 25 µM
IC90 (Influenza A virus): > 25 µM
CC10 (A549): > 25 µM

CCN(c1ccccc1Cl)S(=O)(=O)c1cc(Cl)ccc1Cl
IC50 (Influenza A virus): 0.15 µM
IC90 (Influenza A virus): 1.5 µM
CC10 (A549): > 5 µM
CC50 (A549): > 5 µM
selectivity ratio [1]: > 33

Cc1cc(Cl)ccc1N(CC1CC1)S(=O)(=O)c1cc(Cl)ccc1Cl
IC50 (Influenza A virus): 0.49 µM
IC90 (Influenza A virus): 2.8 µM
CC10 (A549): > 5 µM
CC50 (A549): > 5 µM
selectivity ratio [1]: > 10

COCCN(c1ccc(Cl)cc1C)S(=O)(=O)c1cc(Cl)ccc1Cl
IC50 (Influenza A virus): 1.2 µM
IC90 (Influenza A virus): 6 µM
CC10 (A549): > 5 µM
CC50 (A549): > 5 µM
selectivity ratio [1]: > 4

CCN(c1cnc(C)cn1)S(=O)(=O)c1cc(Cl)ccc1Cl
IC50 (Influenza A virus): > 5 µM

CCN(c1ccccc1C#N)S(=O)(=O)c1cc(Cl)ccc1Cl
IC50 (Influenza A virus): 0.17 µM
IC90 (Influenza A virus): 2.1 µM
CC10 (A549): > 5 µM
CC50 (A549): > 5 µM
selectivity ratio [1]: > 29

CCN(c1ccc(CC(=O)N2CCN(C)CC2)cc1)S(=O)(=O)c1cc(Cl)ccc1Cl
IC50 (Influenza A virus): > 25 µM
IC90 (Influenza A virus): > 25 µM
CC10 (A549): > 25 µM
CC50 (A549): > 25 µM

CCN(c1ccc(F)cc1F)S(=O)(=O)c1cc(Cl)cc(Cl)c1
IC50 (Influenza A virus): 0.75 µM
CC10 (A549): 25 µM
selectivity ratio [1]: > 33

CCN(c1ccc(F)cc1F)S(=O)(=O)c1cc(F)ccc1F
IC50 (Influenza A virus): 3.4 µM
IC90 (Influenza A virus): > 25 µM
CC10 (A549): > 25 µM
selectivity ratio [1]: > 7

CCN(c1c(F)cc(Cl)cc1F)S(=O)(=O)c1cc(Cl)ccc1Cl
IC50 (Influenza A virus): 0.41 µM
IC90 (Influenza A virus): > 5 µM
CC10 (A549): 0.025 µM
CC50 (A549): > 5 µM
selectivity ratio [1]: > 12

CCN(c1ccncc1Cl)S(=O)(=O)c1cc(Cl)ccc1Cl
IC50 (Influenza A virus): > 5 µM

Cc1cc(Cl)ccc1N(CCO)S(=O)(=O)c1cc(Cl)ccc1Cl
IC50 (Influenza A virus): > 5 µM
IC90 (Influenza A virus): > 5 µM
CC10 (A549): > 5 µM
CC50 (A549): > 5 µM

Cc1cc(Cl)ccc1N(CCF)S(=O)(=O)c1cc(Cl)ccc1Cl
IC50 (Influenza A virus): 35 µM
IC90 (Influenza A virus): > 5 µM
CC10 (A549): > 5 µM
CC50 (A549): > 5 µM
selectivity ratio [1]: > 9

CCN(c1cnc(C)nc1)S(=O)(=O)c1cc(Cl)ccc1Cl
IC50 (Influenza A virus): > 5 µM

CCN(c1ccc(Cl)cc1F)S(=O)(=O)c1cc(Cl)ccc1Cl
IC50 (Influenza A virus): 0.15 µM
IC90 (Influenza A virus): 1.8 µM
CC10 (A549): > 5 µM
CC50 (A549): > 5 µM
selectivity ratio [1]: > 33

C=CCN(c1ccccc1C)S(=O)(=O)c1cc(Cl)ccc1Cl
IC50 (Influenza A virus): 0.12 µM
IC90 (Influenza A virus): 0.57 µM
CC10 (A549): > 5 µM
CC50 (A549): > 5 µM
selectivity ratio [1]: > 42

C=CCN(c1ccc(Cl)cc1C)S(=O)(=O)c1cc(Cl)ccc1Cl
IC50 (Influenza A virus): 0.037 µM
IC90 (Influenza A virus): 0.43 µM
CC10 (A549): > 5 µM
CC50 (A549): > 5 µM
selectivity ratio [1]: > 135

Cc1ccccc1N(C(C)C)S(=O)(=O)c1cc(Cl)ccc1Cl
IC50 (Influenza A virus): 1.8 µM
IC90 (Influenza A virus): > 5 µM
CC10 (A549): > 5 µM
CC50 (A549): > 5 µM
selectivity ratio [1]: > 3

CCN(c1ccc(F)cc1F)S(=O)(=O)c1ccccc1
IC50 (Influenza A virus): > 25 µM
IC90 (Influenza A virus): > 25 µM
CC10 (A549): > 25 µM

CCN(c1ccc(C)nn1)S(=O)(=O)c1cc(Cl)ccc1Cl
IC50 (Influenza A virus): > 5 µM

CCN(c1ccc(CCNC(C)=O)cc1)S(=O)(=O)c1cc(Cl)ccc1Cl
IC50 (Influenza A virus): > 25 µM
IC90 (Influenza A virus): > 25 µM
CC10 (A549): > 25 µM
CC50 (A549): > 25 µM
